Data: ChEMBL document CHEMBL1141617, “Synthesis and evaluation of antitumoral activity of ester and amide derivatives of 2-arylamino-6-trifluoromethyl-3-pyridinecarboxylic acids” (2008)

Tests used:
Type in all cases: functional
HOP-92 = assay: Growth inhibition of human HOP92 cells; conditions: for TGI: read-out: Log TGI (converted)
Procedure, shortened: (§1)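 NCI 60 human tumour cell line panel grown in RPMI1640 with 5% fetal calf serum and 2 mM L-glutamine. Cells seeded at a density set by each line's growth characteristics and preincubated 24 h. Compounds added in DMSO at 10^-4 to 10^-8 M (five 10-fold dilutions) and left 48 h continuously. Growth read by sulforhodamine B protein stain. GI50 is the molar concentration giving 50% net growth inhibition.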

OVCAR-3 = assay: Growth inhibition of human OVCAR-3 cells; procedure, shortened: as §1
HCC 2998 = assay: Growth inhibition of human HCC2998 cells; conditions: for TGI: read-out: Log TGI (converted); procedure, shortened: as §1
[1] = Growth inhibition of human H23 cells; conditions: NCI-H23; procedure, shortened: as §1
IGROV-1 = assay: Growth inhibition of human IGROV1 cells; procedure, shortened: as §1
HL-60 = assay: Growth inhibition of human HL60 cells; procedure, shortened: as §1
NCI-H522 = assay: Growth inhibition of human NCI-H522 cells; conditions: for TGI: read-out: Log TGI (converted); procedure, shortened: as §1
T47D = assay: Growth inhibition of human T47D cells; procedure, shortened: as §1
PC-3 = assay: Growth inhibition of human PC3 cells; procedure, shortened: as §1
CCRF-CEM = assay: Growth inhibition of human CCRF-CEM cells; procedure, shortened: as §1
KM12 = assay: Growth inhibition of human KM12 cells; procedure, shortened: as §1
Hs-578T = assay: Growth inhibition of human HS578T cells; conditions: for TGI: read-out: Log TGI (converted); procedure, shortened: as §1
NCI-H226 = assay: Growth inhibition of human NCI-H226 cells; procedure, shortened: as §1
SK-MEL-5 = assay: Growth inhibition of human SK-MEL5 cells; conditions: for TGI: read-out: Log TGI (converted); procedure, shortened: as §1
[2] = Growth inhibition of human NCI-322M cells; procedure, shortened: as §1
LOX IMVI = assay: Growth inhibition of human LOXIMVI cells; procedure, shortened: as §1
RPMI-8226 = assay: Growth inhibition of human RPMI8226 cells; procedure, shortened: as §1
MOLT-4 = assay: Growth inhibition of human MOLT4 cells; conditions: for TGI: read-out: Log TGI (converted); procedure, shortened: as §1
SNB-75 = assay: Growth inhibition of human SNB75 cells; procedure, shortened: as §1
ACHN = assay: Growth inhibition of human ACHN cells; procedure, shortened: as §1
EKVX = assay: Growth inhibition of human EKVX cells; procedure, shortened: as §1
MDA-MB-231 = assay: Growth inhibition of human MDA-MB-231 cells; procedure, shortened: as §1
SK-OV-3 = assay: Growth inhibition of human SKOV3 cells; procedure, shortened: as §1
K562 = assay: Growth inhibition of human K562 cells; procedure, shortened: as §1
OVCAR-4 = assay: Growth inhibition of human OVCAR4 cells; procedure, shortened: as §1
HCT-116 = assay: Growth inhibition of human HCT116 cells; procedure, shortened: as §1
SR = assay: Growth inhibition of human SR cells; procedure, shortened: as §1
CAKI-1 = assay: Growth inhibition of human CAKI1 cells; procedure, shortened: as §1
UACC-62 = assay: Growth inhibition of human UACC62 cells; procedure, shortened: as §1
A498 = assay: Growth inhibition of human A498 cells; procedure, shortened: as §1
OVCAR-5 = assay: Growth inhibition of human OVCAR5 cells; procedure, shortened: as §1
RXF 393 = assay: Growth inhibition of human RXF393 cells; procedure, shortened: as §1
UO-31 = assay: Growth inhibition of human UO31 cells; procedure, shortened: as §1

GI50 (OVCAR-3)	GI50 (NCI-H522)	GI50 (CCRF-CEM)	SMILES	GI50 (HOP-92)	GI50 (HCC 2998)	TGI (HCC 2998)	GI50 [1]	GI50 (IGROV-1)	GI50 (HL-60)	GI50 (T47D)	GI50 (PC-3)	GI50 (Hs-578T)	TGI (Hs-578T)	GI50 (SK-MEL-5)	TGI (SK-MEL-5)	GI50 (LOX IMVI)	GI50 (MOLT-4)	TGI (MOLT-4)	TGI (HOP-92)	GI50 (K562)	further results
2570 nM			Cc1ccc(Cl)cc1Nc1nc(C(F)(F)F)ccc1C(=O)Oc1ccc(Cl)cc1	1910 nM																	TGI (OVCAR-3; read-out: Log TGI (converted)): 8910 nM
2400 nM	1620 nM	1580 nM	COc1cc(NC(=O)c2ccc(C(F)(F)F)nc2Nc2ccc(Cl)cc2C)cc(OC)c1OC		1910 nM	5620 nM	2190 nM	955 nM	1740 nM	2450 nM	1860 nM										GI50 (KM12): 1550 nM
			Cc1ccc(Cl)cc1Nc1nc(C(F)(F)F)ccc1C(N)=O									813 nM	3980 nM	1910 nM	6610 nM	2240 nM					GI50 (NCI-H226): 1450 nM; TGI (NCI-H226; read-out: Log TGI (converted)): 9770 nM; GI50 [2]: 2040 nM
	1290 nM		COc1cccc(NC(=O)c2ccc(C(F)(F)F)nc2Nc2ccc(Cl)cc2C)c1																		GI50 (OVCAR-5): 2510 nM; TGI (NCI-H522): 7240 nM; GI50 (RXF 393): 1170 nM; GI50 (UO-31): 1450 nM; TGI (UO-31; read-out: Log TGI (converted)): 8320 nM; GI50 (CAKI-1): 2750 nM; GI50 (A498): 1660 nM
		2140 nM	COc1cccc(OC(=O)c2ccc(C(F)(F)F)nc2Nc2cc(Cl)ccc2C)c1	1620 nM								1230 nM	4790 nM				3090 nM	7940 nM	6920 nM	3090 nM	TGI (K562; read-out: Log TGI (converted)): 9330 nM; GI50 (RXF 393): 245 nM; TGI (RXF 393; read-out: Log TGI (converted)): 977 nM; TGI (CCRF-CEM; read-out: Log TGI (converted)): 5130 nM

SMILES	GI50 (OVCAR-3)	GI50 (NCI-H522)	GI50 (CCRF-CEM)	GI50 (HOP-92)	GI50 (HCC 2998)	TGI (HCC 2998)	GI50 [1]	GI50 (IGROV-1)	GI50 (HL-60)	GI50 (T47D)	GI50 (PC-3)	GI50 (Hs-578T)	TGI (Hs-578T)	GI50 (SK-MEL-5)	TGI (SK-MEL-5)	GI50 (LOX IMVI)	GI50 (MOLT-4)	TGI (MOLT-4)	TGI (HOP-92)	GI50 (K562)	further results
COc1cc(NC(=O)c2ccc(C(F)(F)F)nc2Nc2cc(Cl)ccc2C)cc(OC)c1OC		2290 nM	< 10 nM	< 10 nM	< 10 nM	5370 nM	2190 nM	407 nM	22.9 nM	2140 nM	1200 nM			1170 nM	10000 nM	724 nM	< 10 nM	41.7 nM	1660 nM	676 nM	GI50 (RPMI-8226): 457 nM; GI50 (SNB-75): 1070 nM; GI50 (ACHN): 1780 nM; GI50 (EKVX): 2750 nM; GI50 (MDA-MB-231): 1660 nM; TGI (MDA-MB-231; read-out: Log TGI (converted)): 8910 nM; GI50 (SK-OV-3): 2040 nM; LC50 (HL-60): 7240 nM; TGI (HL-60; read-out: Log TGI (converted)): 1620 nM; GI50 (OVCAR-4): 1740 nM; TGI (NCI-H522): 7410 nM; GI50 (HCT-116): 2510 nM; TGI (T47D; read-out: Log TGI (converted)): 9550 nM; GI50 (SR): 18.6 nM; TGI (SR; read-out: Log TGI (converted)): 302 nM; GI50 (CAKI-1): 2400 nM; TGI (LOX IMVI; read-out: Log TGI (converted)): 2400 nM; TGI (PC-3; read-out: Log TGI (converted)): 5370 nM; GI50 (UACC-62): 955 nM; GI50 (A498): 2340 nM
